Source: PubChem (Sanford-Burnham Center for Chemical Genomics)
hIAP act: increases human intestinal alkaline phosphatase activity. P09923. actives 0.16% (n = 330,000). activation factor at 10 µM. purified human IAP, CDP-Star luminescence, 30 min; hits give high values; 1 = vehicle-only enzyme, 0 = enzyme-free background;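 active = activation factor of the enzyme at least 2-fold when tested at 20 µM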
Target sequence (P09923 whole entry, looked up): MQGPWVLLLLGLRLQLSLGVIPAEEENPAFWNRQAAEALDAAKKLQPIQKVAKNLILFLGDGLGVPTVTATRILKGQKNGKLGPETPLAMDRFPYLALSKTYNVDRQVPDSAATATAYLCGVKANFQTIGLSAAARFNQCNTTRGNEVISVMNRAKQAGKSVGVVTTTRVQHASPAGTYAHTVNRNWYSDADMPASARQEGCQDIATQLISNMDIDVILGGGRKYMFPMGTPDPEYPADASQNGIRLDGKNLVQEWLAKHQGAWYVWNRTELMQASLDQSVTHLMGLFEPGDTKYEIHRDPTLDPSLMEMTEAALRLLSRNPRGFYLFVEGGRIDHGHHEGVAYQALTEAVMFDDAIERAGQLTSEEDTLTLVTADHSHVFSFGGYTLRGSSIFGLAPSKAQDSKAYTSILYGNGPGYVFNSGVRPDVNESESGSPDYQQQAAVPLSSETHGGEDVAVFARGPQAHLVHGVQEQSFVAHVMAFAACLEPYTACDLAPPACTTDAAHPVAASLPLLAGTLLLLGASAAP
bIAP inh: blocks bovine intestinal alkaline phosphatase activity. 190,000 tested, under 10 active. AID 1019. purified bovine IAP, CDP-star luminescence, 30 min. inhibition, % at 20 µM;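 active = over 50% inhibition of intestinal alkaline phosphatase at 20 µM in the single-dose screen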
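System: Purified bovine intestinal alkaline phosphatase (IAP) enzyme | Input: IAP diluted 1/65,000,000 in the well | Also added: CDP-star chemiluminescent phosphatase substrate, 30 µM final | Dosing: 20 µM single dose | Times: Enzyme reaction for 30 min at room temperature | Detection: Luminescence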
hIAP inh: blocks human intestinal alkaline phosphatase. P09923. actives 0.12% (n = 330,000). inhibition, % at 10 µM. AID 2544. purified IAP, CDP-Star luminescence, 30 min;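 active = inhibition reaching a set limit with compound at 10 µM in the primary screen, cut at about 35% in these data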;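 note: plate controls were DMSO wells with enzyme for no effect and no-enzyme buffer wells for full effect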
mIAP inh: blocks mouse intestinal alkaline phosphatase; inhibition, % at 10 µM; actives 0.2% (n = 330,000); purified mouse IAP, CDP-Star luminescence, 30 min; AID 2806;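 active = inhibition of at least 40% at 10 µM in the primary screen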;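 note: plate controls were DMSO with enzyme for no effect and no enzyme wells for full effect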
mIAP act: increases mouse intestinal alkaline phosphatase activity. AID 2805. activation factor at 10 µM. muIAP, CDP-Star luminescence, 30 min; hits give high values; 1 = vehicle-only enzyme signal, 0 = enzyme-free wells. actives 0.24% (n = 330,000);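 active = activation factor of at least 2 at 20 µM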
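Assay system: mouse IAP enzyme; Reagent: CDP-Star chemiluminescent phosphatase substrate; Compound: DMSO-dissolved test compounds; Incubation: 30 min, room temperature; Technique: luminescence from enzymatic CDP-Star hydrolysis; Controls: DMSO-only wells and no-enzyme negative control.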
bIAP activator: intestinal alkaline phosphatase (bovine) activation | purified bovine IAP, CDP-star luminescence, 30 min; hits give high values; fold of DMSO-control signal, blank-subtracted | activation factor at 20 µM | actives 0.17% (n = 200,000) | AID 1016;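 active = activation factor of 2 or more at 20 µM, a signal rise over negative controls twice the positive control's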
hIAP act conf: human IAP activation confirmation; purified IAP, CDP-Star luminescence, 30 min; hits give low values; activation (%Activity, negative = activation), % at 8.3 µM; shares compounds with hIAP act; actives 10% (n = 880);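 active = at least twofold enzyme activation in any of six single-dose repeats, which the averaged readout prints as negative percent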
* = called active by the depositor; · = not tested or not shown. A selection: hits, their analogues and other compounds. The true share with any hit is near 0.79%.

SMILES	hIAP act	bIAP inh	hIAP inh	mIAP inh	mIAP act	bIAP activator	hIAP act conf
NC(=O)C(c1ccccc1)c1ccc(C(=O)c2ccccc2)cc1 (stereo unspecified)	1.1	·	-9	7	0.93	·	·
O=C(CSc1nnc(CCc2nc3ccccc3[nH]2)n1-c1ccccc1)NCc1ccccc1	1.4	-12	-45	-6	1.1	1.1	·
N#C/C(=C\c1ccc(N2CCCC2)c([N+](=O)[O-])c1)c1nc2ccccc2[nH]1	0.65	21	35*	12	0.88	0.8	-1
O=C(CCN1CCN(Cc2ccccc2)CC1)NNC(=O)Nc1cccc(C(F)(F)F)c1	2*	·	-102	4	0.95	·	0
CCOc1ccccc1NC(=O)CCNS(=O)(=O)c1ccc2[nH]c(=O)oc2c1	0.94	·	6	37	0.63	·	·
C/C(=N/Nc1ccccc1[N+](=O)[O-])c1ccc([N+](=O)[O-])cc1	0.63	·	37*	9	0.91	·	-233*
CC(Cc1ccc(Cl)cc1)N1CCC(n2nccc2NC(=O)C2CCCC2)CC1 (stereo unspecified)	2.3*	·	-128	-83	1.8	·	-3
Oc1ccc(-c2cn3ccccc3n2)cc1O	0.51	·	49*	3	0.97	·	12
O=C(O)CC1(CC(=O)Nc2cccc(C(=O)O)c2)CCCC1	1.1	·	-9	-4	1	·	·
O=C(NNc1ncnc2c1cnn2-c1cccc(Cl)c1)c1ccco1	3.4*	·	-236	-3	1	·	-42
COc1cccc(C2c3c(-c4ccccc4O)n[nH]c3C(=O)N2Cc2ccco2)c1 (stereo unspecified)	2.1*	·	-110	2	0.97	·	4
C1CCC(Nc2nc3nonc3nc2N2CCSCC2)C1	0.63	-9	37*	-3	1	1.1	-3
CCC1(c2ccccc2)NC(=O)N(CC(=O)Nc2ccc(N3CCCC3)cc2C)C1=O (stereo unspecified)	0.96	·	4	-4	1	·	·
COc1ccc(S(=O)(=O)N(C)C[C@H]2Oc3ccc(NC(=O)NC(C)C)cc3C(=O)N([C@H](C)CO)C[C@@H]2C)cc1	1.1	·	-12	-43	1.4	·	·
Cc1cc(OCC(=O)NNC(=O)c2cnccn2)cc(C)c1Cl	2.1*	·	-106	7	0.93	·	-55
CS(=O)(=O)c1ccc(Cl)c(NC(=O)Cc2c(Cl)cccc2Cl)c1	1.1	12	-10	0	1	0.9	·
CCCCNCCCCOc1ccccc1	2.1*	22	-110	-4	1	0.8	-70
NC(=O)c1cc(S(=O)(=O)N2CCCC2)ccc1OCCOc1ccccc1	1.1	·	-7	-8	1.1	·	·
CN(CC(=O)Nc1ccccc1F)CC(=O)Nc1ccc(F)c(F)c1F	2.1*	-45	-111	-3	1	1.5	52
CC(NC(=O)c1cc2cc(F)ccc2[nH]1)c1ccccc1 (stereo unspecified)	0.94	·	6	-21	1.2	·	·
COc1ccc(/C=C(/C(=O)c2ccc(Cl)cc2Cl)n2cncn2)cc1	1	9	-4	3	0.97	0.9	·
CC(NC(=O)NC1CCCCC1)C(c1cccs1)N1CCOCC1 (stereo unspecified)	0.87	12	13	-6	1.1	0.9	·
C[C@H](CO)N1C[C@H](C)[C@H](CN(C)Cc2ccccc2)Oc2c(NC(=O)Nc3ccc(F)cc3)cccc2C1=O	0.96	·	4	-70	1.7	·	·
O=C(CN(C(=O)CCC(=O)Nc1nccs1)c1ccc(F)cc1)NCCc1ccccc1	1.1	·	-6	2	0.98	·	·
Cc1ccc2nc(CCc3nc4ccc(C)cc4[nH]3)[nH]c2c1	2.3*	·	-133	-6	1.1	·	-5
SMILES	hIAP act	bIAP inh	hIAP inh	mIAP inh	mIAP act	bIAP activator	hIAP act conf
NC(=O)c1nc(-c2ccco2)nc2c1[nH]c(=O)n2-c1ccc(Cl)c(Cl)c1	2.1*	·	-105	29	0.71	·	-68
COc1cc(/C=C2/CCC/C(=C\c3cc(O)c(OC)c(Cl)c3)C2=O)cc(Cl)c1O	0.6	·	40*	36	0.64	0.4	2
COc1ccc(NC(=O)CSc2nc3ccccc3c(=O)n2CCCO)cn1	0.99	·	1	-2	1	·	·
C[C@]12c3[nH]c4cc(-c5ccco5)ccc4c3CCN1C(=O)[C@@H](CC(=O)NCc1cccc(C(F)(F)F)c1)C[C@@H]2C(=O)N1CCCCC1	·	·	·	-17	1.2	·	·
CCOC(=O)C1=C(COC(=O)c2ccc(OC)c(OC)c2OC)NC(=O)NC1C (stereo unspecified)	1.1	·	-13	-2	1	·	·
CCOC(=O)/C(=N\Nc1ccc(OC)cc1)c1csc(Nc2ccccc2)n1	0.61	23	39*	10	0.9	0.8	-2
CCOc1ccc(N2CC(C(=O)Nc3ccccc3C(=O)N3CCOCC3)CC2=O)cc1 (stereo unspecified)	0.97	·	3	7	0.93	·	·
CCOC(=O)C1CCN(C(=O)N2CCOCC2)CC1	2*	7	-100	-9	1.1	0.9	-8
COc1ccccc1NS(=O)(=O)c1cccc(NC(=O)NCCCl)c1	1.1	·	-9	-8	1.1	·	·
Cc1ccc(-n2c(C)cc(/C=N/NC(N)=S)c2C)cc1	1.1	1	-7	2	0.98	1	·
COc1ccc(OC)c(NC(=O)c2cc(-c3cc(C)ccc3O)n[nH]2)c1	2.1*	·	-108	-2	1	·	-42*
CN(C)c1ccc(N=Nc2cccc3ccoc23)cc1	0.64	·	36*	28	0.72	·	-35
Cc1cccc(OCC(=O)NNC(=O)CCCCC(=O)NNC(=O)COc2cccc(C)c2)c1	3.2*	·	-224	14	0.86	·	-33
CC1CCCC/C1=N/Nc1ccc([N+](=O)[O-])cc1[N+](=O)[O-] (stereo unspecified)	0.63	·	37*	19	0.81	0.1	8
Cc1noc(C)c1COc1ccccc1C(=O)N(C)Cc1ccc(C(C)(C)C)cc1	0.98	·	2	-10	1.1	·	·
CCc1ccc(N2CCN(C(=O)N3CCOCC3)CC2)cc1	0.95	2	5	-4	1	1	·
Cc1ccc(-n2ncc3c(NNC(=O)c4ccco4)ncnc32)cc1C	2.5*	·	-148	6	0.94	·	41
COc1ccccc1C(=O)NCC(=O)NCc1cc(=O)n(C)c(=O)n1C	0.61	·	39*	6	0.94	·	-5
Cn1cc(C(=O)NS(=O)(=O)Nc2ccc(Br)cc2)c2ccccc21	0.62	·	38*	1	0.99	·	-7
CCN(C[C@H]1N[C@@](CC)(C(=O)OC)[C@H]2C(=O)N(Cc3ccccc3)C(=O)[C@@H]12)S(=O)(=O)c1ccc(F)cc1	0.93	·	7	0	1	·	·
CCOC(=O)C1CCN(CC(O)COc2ccc(C(=O)CC)cc2)CC1 (stereo unspecified)	0.64	-4	36*	-4	1	1	-27
COc1ccc(C(=O)NCCCn2ccnc2)cc1	1.3	6	-26	3	0.97	0.9	·
CCOC(=O)Cc1csc(NC(=O)CN2C(=O)c3ccccc3C2=O)n1	1	·	-2	0	1	·	·
CC(C)(C)NC(=O)C(=O)NNC(=O)COc1ccccc1	2.1*	-6	-107	8	0.92	1.1	39
